{"data": "Measured values collected from several papers", "note": "Compare with care: the assays were run in different laboratories."}
{"SMILES": "OC(C#Cc1ccc(F)c(F)c1)c1cccc(Cl)c1 (stereo not shown)", "tested on": "Pseudomonas aeruginosa", "assay": "microbial growth, absorbance", "conditions": "10 µM, 24 h", "quantity": "activity vs control", "result": "96%"}
{"SMILES": "C=CC(=O)NC1CCN(c2ncc3ncnc(Nc4ccc(Oc5ccc6c(c5)ncn6C)c(C)c4)c3n2)CC1", "tested on": "SW837", "assay": "cell growth or viability", "quantity": "EC50", "result": "21500 µM"}
{"SMILES": "C=C(F)C(=O)N1CCN(c2nc(OC[C@@H]3CCCN3C)nc3c2CCN(c2cccc4cccc(Cl)c24)C3)C[C@@H]1CC#N", "tested on": "SW837", "assay": "cell growth or viability, ATP luminescence", "conditions": "3D culture", "quantity": "IC50", "result": "0.00577 µM"}
{"SMILES": "CC(C)/N=c1\\cc2n(-c3ccc(Cl)cc3)c3ccccc3nc-2cc1Nc1ccc(Cl)cc1", "tested on": "Mycobacteroides abscessus", "assay": "microbial growth", "conditions": "clinical isolate", "quantity": "MIC", "result": "3.75 µM"}
{"SMILES": "Cc1cccc(C(=O)C#Cc2ccc(F)c(F)c2)c1", "tested on": "Pseudomonas aeruginosa", "assay": "microbial growth, absorbance", "conditions": "100 µM, 24 h", "quantity": "activity vs control", "result": "100%"}
{"SMILES": "Clc1ccc(Nc2cc3nc4ccccc4n(-c4ccc(Cl)cc4)c-3c/c2=N\\OCc2ccccc2)cc1", "tested on": "Mycobacteroides abscessus", "assay": "microbial growth", "conditions": "clinical isolate", "quantity": "MIC", "result": "> 30 µM"}
{"SMILES": "CN(C)c1cc(NC(=O)CNC(C)(C)C)c(O)c2c1C[C@H]1C[C@H]3[C@H](N(C)C)C(O)=C(C(N)=O)C(=O)[C@@]3(O)C(O)=C1C2=O", "tested on": "Mycobacteroides abscessus", "assay": "microbial growth, resazurin", "system": "ATCC19977", "quantity": "IC50", "result": "0.28 µg/mL"}
{"SMILES": "O=C(C#Cc1ccc(F)c(F)c1)c1ccccc1", "tested on": "Pseudomonas aeruginosa", "assay": "microbial growth, absorbance", "conditions": "10 µM, 24 h", "quantity": "activity vs control", "result": "94%"}
{"SMILES": "CN(C)c1cc(NC(=O)c2ccccc2)c(O)c2c1C[C@H]1C[C@H]3[C@H](N(C)C)C(O)=C(C(N)=O)C(=O)[C@@]3(O)C(O)=C1C2=O", "tested on": "Mycobacteroides abscessus", "assay": "microbial growth, resazurin", "system": "ATCC19977", "quantity": "IC50", "result": "13.8 µg/mL"}
{"SMILES": "C[C@H](NC(=O)CO/N=c1\\cc2n(-c3ccc(Cl)cc3)c3ccccc3nc-2cc1Nc1ccc(Cl)cc1)C(=O)OC(C)(C)C", "tested on": "Mycobacteroides abscessus", "assay": "microbial growth", "conditions": "clinical isolate", "quantity": "MIC", "result": "> 30 µM"}
{"SMILES": "CN(C)c1cc(NC(=O)Cc2cccnn2)c(O)c2c1C[C@H]1C[C@H]3[C@H](N(C)C)C(O)=C(C(N)=O)C(=O)[C@@]3(O)C(O)=C1C2=O", "tested on": "Mycobacteroides abscessus", "assay": "microbial growth, resazurin", "system": "ATCC19977", "quantity": "IC50", "result": "1.67 µg/mL"}
{"SMILES": "O=C(CO/N=c1\\cc2n(-c3ccc(Cl)cc3)c3ccccc3nc-2cc1Nc1ccc(Cl)cc1)NCc1ccc2c(c1)CCO2", "tested on": "Mycobacteroides abscessus", "assay": "microbial growth", "conditions": "clinical isolate", "quantity": "MIC", "result": "> 30 µM"}
{"SMILES": "OC(C#Cc1ccc(F)c(F)c1)c1ccccc1 (stereo not shown)", "tested on": "Pseudomonas aeruginosa", "assay": "microbial growth, absorbance", "conditions": "100 µM, 24 h", "quantity": "activity vs control", "result": "97%"}
{"SMILES": "O=C(NO)c1ccc(CNc2nc3cccc(-c4ccc5c(c4)OCO5)n3n2)cc1", "tested on": "DU-145", "assay": "cell growth or viability, SRB", "quantity": "GI50", "result": "0.47 µM"}
{"SMILES": "CN(C)c1cc(NC(=O)CCc2ccccc2)c(O)c2c1C[C@H]1C[C@H]3[C@H](N(C)C)C(O)=C(C(N)=O)C(=O)[C@@]3(O)C(O)=C1C2=O", "tested on": "Mycobacteroides abscessus", "assay": "microbial growth, resazurin", "system": "ATCC19977", "quantity": "IC50", "result": "8.87 µg/mL"}
{"SMILES": "C[C@H](NC(=O)CO/N=c1\\cc2n(-c3ccc(Cl)cc3)c3ccccc3nc-2cc1Nc1ccc(Cl)cc1)C(=O)O", "tested on": "Mycobacteroides abscessus", "assay": "microbial growth", "conditions": "clinical isolate", "quantity": "MIC", "result": "> 30 µM"}
{"SMILES": "Cc1ccccc1C(=O)C#Cc1ccc(F)c(F)c1", "tested on": "Pseudomonas aeruginosa", "assay": "microbial growth, absorbance", "conditions": "10 µM, 24 h", "quantity": "activity vs control", "result": "101%"}
{"SMILES": "CN(C)c1cc(NC(=O)Cc2ccncn2)c(O)c2c1C[C@H]1C[C@H]3[C@H](N(C)C)C(O)=C(C(N)=O)C(=O)[C@@]3(O)C(O)=C1C2=O", "tested on": "Mycobacteroides abscessus", "assay": "microbial growth, resazurin", "system": "ATCC19977", "quantity": "IC50", "result": "0.59 µg/mL"}
{"SMILES": "O=C(C#Cc1ccc(F)c(F)c1)c1ccc(Cl)cc1", "tested on": "Pseudomonas aeruginosa", "assay": "microbial growth, absorbance", "conditions": "100 µM, 24 h", "quantity": "activity vs control", "result": "96%"}
{"SMILES": "O=C(CO/N=c1\\cc2n(-c3ccc(Cl)cc3)c3ccccc3nc-2cc1Nc1ccc(Cl)cc1)NCc1ccc(C(F)(F)F)cc1", "tested on": "Mycobacteroides abscessus", "assay": "microbial growth", "conditions": "clinical isolate", "quantity": "MIC", "result": "> 30 µM"}
{"SMILES": "CN(C)c1cc(CNCC(C)(C)C)c(O)c2c1C[C@H]1C[C@H]3[C@H](N(C)C)C(O)=C(C(N)=O)C(=O)[C@@]3(O)C(O)=C1C2=O", "tested on": "Mycobacteroides abscessus", "assay": "microbial growth, resazurin", "system": "ATCC19977", "quantity": "IC50", "result": "< 1 µg/mL"}
{"SMILES": "COc1cc(C#CC(=O)C2CCCCC2)ccc1O", "tested on": "Pseudomonas aeruginosa", "assay": "microbial growth, absorbance", "conditions": "10 µM, 24 h", "quantity": "activity vs control", "result": "81%"}
